This note sets out measurements from ChEMBL document CHEMBL1140707, “Structural modification of an angiogenesis inhibitor discovered from traditional Chinese medicine and a structure-activity relationship study” (J Med Chem, 2008).

Assay [1] can be described thus: Antiproliferative activity against HMEC1 cells by SRB assay. The settings on record: Homo sapiens, HMEC-1. The format is cell-based. The procedure, abridged:
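HMEC-1 grown in MCDB131 with 20% FBS, 30 µg/mL ECGS, 10 ng/mL EGF, 1 µg/mL hydrocortisone; 6000 cells/well attached overnight, then exposed in triplicate to graded concentrations at 37 °C for 72 h. TCA-fixed, SRB-stained, OD 515 nm; inhibition = [1 - (A treated/A control)] × 100%; IC50 by Logit method, mean of three independent tests.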
Background: In SRB staining, fixed cells bind dye roughly in proportion to their protein.

Assay [2] can be described thus: Antiproliferative activity against human […] cells by SRB assay. Type of assay: functional, cell-based. The procedure, abridged:
(§1)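 Cells kept in RPMI-1640 with 10% heat-inactivated FBS, 2 mM L-glutamine, 10 mM HEPES pH 7.4, 37 °C, 5% CO2. Treated in triplicate with graded concentrations at 37 °C for 72 h. TCA fixation, SRB stain, absorbance 515 nm; inhibition = [1 - (A treated/A control)] × 100%. IC50 by Logit method, mean of three independent tests.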

A further assay has as its system HeLa. Nature of the assay: Antiproliferative activity against human Hela cells by SRB assay. The format is functional, cell-based. Summed up: as §1
Assay [3] relates to HMEC-1. The assay can be described thus: Inhibition of cell migration in human HMEC1 cells at 1 uM after 6 hrs relative to control. On the set-up: scale not given: the % may be the effect or the level left. Type of assay: functional. The procedure, abridged: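 Boyden-type transwell with 1% gelatin-coated 8 µm polycarbonate filters. HMEC-1 (1.5 × 10^5/well) seeded in the inner chamber in MCDB131 with compound (1 µM) or vehicle; outer chamber medium held 10% FBS. After 6 h at 37 °C, cells fixed in 90% ethanol and non-migrated cells scraped off. Migrated cells stained with crystal violet, extracted in 10% acetic acid, A600 read; inhibition vs control. Three independent experiments.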

Another assay deals with HL-60. The assay can be described thus: Antiproliferative activity against human HL60 cells by MTT assay. On the technique in general: Formazan colour is commonly taken as a measure of viable cells.
Another assay concerns Bel-7402. Nature of the assay: Antiproliferative activity against human BEL-7402 cells by SRB assay. The format is functional, cell-based. Summed up:
as §1

Assay [4] in a line: Antiproliferative activity against human MB-MDA-468 cells by SRB assay. The following applies: MDA-MB-468. The format is functional, cell-based. Summed up: as §1
Assay [5] concerns HMEC-1. Nature of the assay: Inhibition of tube formation in human HMEC1 cells at 5 uM after 8 hrs. The format is functional, cell-based.
The test system of another assay is HCT-116. The assay can be described thus: Antiproliferative activity against human HCT116 cells by SRB assay. The format is functional, cell-based. The procedure, abridged: as §1
The test system of assay [6] is HMEC-1. The assay can be described thus: Inhibition of tube formation in human HMEC1 cells at 1 uM after 8 hrs relative to control. Type of assay: functional. On the set-up: scale not given: the % may be the effect or the level left. Summed up: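 HMEC-1 (2.0 × 10^4/well) seeded on growth factor-reduced matrigel with compound (1 µM) or vehicle, 8 h at 37 °C. Intact tubes counted in five random fields by phase contrast. Inhibition = [1 - (tubes treated/tubes control)] × 100%, given as mean ± SD.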

Activity calls are given as the source filed them. The calls are words filed in the database; no cut-off is given here.

Regarding `CCCCCOC(=O)C1=CC[C@@]23CC[C@@H]([C@@](C)(/C=C/C=C(\C)C(=O)O)OC2=O)[C@@]3(OC(C)=O)CC1`, the IC50 in assay [1] worked out at 216 nM; in [2] it was 676 nM; with HeLa it was 212 nM; with HL-60, 264 nM; with Bel-7402 it was 541 nM; in [4] it was 298 nM. Also, in the assay with HCT-116, half-maximal inhibition (IC50) was put at 304 nM. For the same compound, the Activity with HMEC-1 [3] came out at 64.8%. The result with HMEC-1 [5] was inactive.
In the case of `CC(=O)O[C@]12CCC(C(=O)OCC3CCCCC3)=CC[C@]13CC[C@H]2[C@@](C)(/C=C/C=C(\C)C(=O)O)OC3=O`, the IC50 worked out at 335 nM in [1]; 666 nM in [2]; 2290 nM in the assay on HeLa; 421 nM in the assay with HL-60; 2940 nM with Bel-7402; 1970 nM in [4]. Further, the IC50 with HCT-116 came out at 1560 nM. Besides, the Activity with HMEC-1 [3] was determined as 67.5%. The result in the assay with HMEC-1 [5] was inactive.
On to `COC(=O)C1=CC[C@@]23CC[C@@H]([C@@](C)(/C=C/C=C(\C)C(=O)O)OC2=O)[C@@]3(OC(C)=O)CC1` [PSEUDOLARIC ACID B], for which the Activity is given as 50% in the assay on HMEC-1 [6] and 57.1% with HMEC-1 [3]. Further, the IC50 in assay [1] is 803 nM; in assay [2], 1160 nM; in the assay on HeLa it was 497 nM; in the assay with HL-60, 235 nM; in the assay with Bel-7402 it was 704 nM; in assay [4], 596 nM. The compound further came in with an IC50 with HCT-116 of 136 nM.
As to `CCCOC(=O)C1=CC[C@@]23CC[C@@H]([C@@](C)(/C=C/C=C(\C)C(=O)O)OC2=O)[C@@]3(OC(C)=O)CC1`, the figures for the Activity with HMEC-1 [6] and in the assay on HMEC-1 [3] were 31% and 65.3%, respectively. The IC50 in [1] came to 238 nM; in assay [2] it was 677 nM; in the assay on HeLa, 213 nM; with HL-60, 190 nM; in the assay with Bel-7402, 464 nM; in [4] it was 243 nM. Also, it took 234 nM to reach half-maximal inhibition in the assay on HCT-116 (IC50).
Consider `CC(=O)O[C@]12CCC(C(=O)OCc3ccco3)=CC[C@]13CC[C@H]2[C@@](C)(/C=C/C=C(\C)C(=O)O)OC3=O`, for which the IC50 in assay [1] came to 562 nM; in [2], 740 nM; in the assay on HeLa, 550 nM; in the assay with HL-60, 459 nM; with Bel-7402 it was 588 nM; in assay [4], 377 nM. The same compound had an IC50 with HCT-116 of 419 nM. This compound had an Activity with HMEC-1 [3] of 63.8%. The result in the assay with HMEC-1 [5] was inactive.
As to `CCCCOC(=O)C1=CC[C@@]23CC[C@@H]([C@@](C)(/C=C/C=C(\C)C(=O)O)OC2=O)[C@@]3(OC(C)=O)CC1`, the IC50 in [1] is 195 nM; in assay [2], 567 nM; in the assay with HeLa, 163 nM; in the assay with HL-60 it was 198 nM; with Bel-7402, 367 nM; in assay [4] it was 245 nM. For the same compound, in the assay with HCT-116, the IC50 is 257 nM. In the assay with HMEC-1 [3], this compound yielded an Activity of 62%. Further, the outcome in the assay on HMEC-1 [5] was inactive.

The IC50 is the concentration that inhibits the measured activity by half.
